Measurements published in ChEMBL document CHEMBL1146599, “Substituted pyrrol-1-ylacetic acids that combine aldose reductase enzyme inhibitory activity and ability to prevent the nonenzymatic irreversible modification of proteins from monosaccharides” (J Med Chem, 2003).
Where “and” joins values, the source holds several entries; their conditions need not be identical. Identical values can stand only once.

Assays:
[1] = biological target: Aldo-keto reductase family 1 member B1 (Rattus norvegicus) (UniProt P07943); assay: In vitro inhibitory activity against aldose reductase of rat lens at 10E-6 M concentration
Method in brief: (§1)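 Aldose reductase was prepared from lenses quickly removed from euthanized Fischer-344 rats of both sexes. Compounds were dissolved in 0.2 M NaHCO3. Activity was followed spectrophotometrically as NADPH oxidation. Runs were done in triplicate, and values are means with standard error from three determinations.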

[2] = biological target: T1, Albumin (Bos taurus, UniProt P02769); assay: In vitro ability to inhibit the irreversible modification of the model protein albumin in the presence of fructose as glycating agent (5 mM)
T1 sequence (P02769 whole entry): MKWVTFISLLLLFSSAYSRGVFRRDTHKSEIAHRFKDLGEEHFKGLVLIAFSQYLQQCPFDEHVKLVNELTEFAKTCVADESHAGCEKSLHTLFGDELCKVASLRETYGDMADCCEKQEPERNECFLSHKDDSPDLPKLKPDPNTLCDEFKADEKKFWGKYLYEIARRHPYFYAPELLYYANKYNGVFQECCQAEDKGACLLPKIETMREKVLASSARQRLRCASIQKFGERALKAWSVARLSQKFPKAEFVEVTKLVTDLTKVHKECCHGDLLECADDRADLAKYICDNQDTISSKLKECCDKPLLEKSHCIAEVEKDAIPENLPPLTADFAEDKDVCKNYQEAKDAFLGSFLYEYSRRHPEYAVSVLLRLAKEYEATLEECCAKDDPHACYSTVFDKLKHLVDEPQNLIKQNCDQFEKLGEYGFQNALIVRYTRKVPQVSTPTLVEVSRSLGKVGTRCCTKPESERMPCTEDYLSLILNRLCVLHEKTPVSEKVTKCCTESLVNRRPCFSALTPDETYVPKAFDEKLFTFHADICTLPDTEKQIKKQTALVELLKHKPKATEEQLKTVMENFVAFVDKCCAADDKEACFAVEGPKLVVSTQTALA
Method in brief: (§2)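 Bovine serum albumin (fraction V, essentially fatty acid free) was incubated with fructose for 28 days. Compounds were added as potassium salts dissolved in water. Data are means ± SD with the number of samples given. Significance versus control was assessed by Student's t test.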

[3] = biological target: T1, Albumin; assay: Glycation-induced fluorescence changes of bovine serum albumin when exposed to fructose (1 mM); p<0.01; type: functional; details: cattle; method in brief: as §2
[4] = biological target: T1, Albumin; assay: Formation of DNPH-reactive carbonyl groups in bovine serum albumin exposed to fructose (5 mM); not detectable.; type: functional; details: cattle, 5000 µM; method in brief: as §2
[5] = biological target: T1, Albumin; assay: Glycation-induced fluorescence changes of bovine serum albumin when exposed to fructose (5 mM); p<0.001; type: functional; details: cattle; method in brief: as §2
[6] = biological target: T1, Albumin; assay: Formation of DNPH-reactive carbonyl groups in bovine serum albumin exposed to fructose (1 mM); p<0.01; type: functional; details: cattle; method in brief: as §2
[7] = biological target: Aldo-keto reductase family 1 member B1 (Rattus norvegicus) (UniProt P07943); assay: In vitro inhibitory activity against aldose reductase of rat lens at 10E-8 M concentration; method in brief: as §1
[8] = biological target: T1, Albumin; assay: In vitro ability to inhibit the irreversible modification of the model protein albumin in the presence of fructose as glycating agent (1 mM); method in brief: as §2
[9] = biological target: T1, Albumin; assay: Glycation-induced fluorescence changes of bovine serum albumin when exposed to fructose (2.5 mM); p<0.001; type: functional; details: cattle; method in brief: as §2
[10] = biological target: T1, Albumin; assay: In vitro ability to inhibit the irreversible modification of the model protein albumin in the presence of fructose as glycating agent (2.5 mM); method in brief: as §2
[11] = biological target: Aldo-keto reductase family 1 member B1 (Rattus norvegicus) (UniProt P07943); assay: In vitro inhibitory activity against aldose reductase of rat lens at 10E-7 M concentration; method in brief: as §1
[12] = biological target: T1, Albumin; assay: Formation of DNPH-reactive carbonyl groups in bovine serum albumin exposed to fructose (2.5 mM); p<0.001; type: functional; details: cattle; method in brief: as §2
[13] = biological target: Aldo-keto reductase family 1 member B1 (Rattus norvegicus) (UniProt P07943); assay: In vitro inhibitory activity against aldose reductase of rat lens at 10E-5 M concentration; method in brief: as §1
[14] = biological target: T1, Albumin; assay: Formation of DNPH-reactive carbonyl groups in bovine serum albumin exposed to fructose; p<0.001; type: functional; details: cattle; method in brief: as §2
[15] = biological target: T1, Albumin; assay: Glycation-induced fluorescence changes of bovine serum albumin when exposed to fructose (1 mM); p<0.001; type: functional; details: cattle; method in brief: as §2
[16] = biological target: T1, Albumin; assay: Formation of DNPH-reactive carbonyl groups in bovine serum albumin exposed to fructose (5 mM); not detectable; type: functional; details: cattle; method in brief: as §2
[17] = biological target: T1, Albumin; assay: Formation of DNPH-reactive carbonyl groups in bovine serum albumin exposed to fructose (1 mM); not detectable; type: functional; details: cattle; method in brief: as §2
[18] = biological target: T1, Albumin; assay: Formation of DNPH-reactive carbonyl groups in bovine serum albumin exposed to fructose (2.5 mM); not detectable.; type: functional; details: cattle; method in brief: as §2
[19] = biological target: Aldo-keto reductase family 1 member B1 (Homo sapiens, UniProt P15121); assay: (§3) Inhibitory activity against aldose reductase enzyme
[20] = biological target: T1, Albumin; assay: Formation of DNPH-reactive carbonyl groups in bovine serum albumin exposed to fructose (1 mM); p<0.001; type: functional; details: cattle; method in brief: as §2
[21] = biological target: T1, Albumin; assay: Formation of DNPH-reactive carbonyl groups in bovine serum albumin exposed to fructose; not detectable.; type: functional; details: cattle; method in brief: as §2
[22] = biological target: Aldo-keto reductase family 1 member B1 (Rattus norvegicus) (UniProt P07943); assay: In vitro inhibitory activity against aldose reductase of rat lens at 10E-9 M concentration; method in brief: as §1
[23] = biological target: Aldo-keto reductase family 1 member B1 (Rattus norvegicus, UniProt P07943); assay: as §3; method in brief: as §1

Cn1cc(C(=O)c2ccn(CC(=O)O)c2)c2ccccc21 showed an inhibition [1] of 38%.

For COc1ccc(C(=O)c2cc(C(=O)c3ccccc3)n(CC(=O)O)c2)cc1, the Inhibition [2] was 75% and 100%, the Relative florescence [3] was 23.1 and the Carbonyl group [4] was “not detectable”. The Relative florescence [5] was 6.9, the Carbonyl group [6] was 4.38 nM/mg and the inhibition [7] was 13%. It also gave an Inhibition [8] of 20%, an inhibition at 1000 µM [8] of 17% and a Relative florescence [9] of 11.5. For the same compound, the Inhibition [10] was 41% and 66%, the inhibition [11] was 51% and the inhibition [1] was 93%. It also gave a Carbonyl group [12] of 1.7 nM/mg.

Cc1c(C)c2c(c(C)c1O)CCC(C)(C(=O)O)O2 (stereo unspecified) [TROLOX] was tested, and the inhibition [13] was 12%, the Carbonyl group [14] was 3.44 nM/mg and the Relative florescence [15] was 12.8. The Inhibition [8] was 54% and 32%.

With O=C(O)Cn1cccc1C(=O)c1ccccc1 the inhibition [13] was 36%.

Compound CC(C)(C)c1ccc(C(=O)c2ccn(CC(=O)O)c2)cc1 has an inhibition [1] of 41%.

O=C(O)Cn1ccc(C(=O)c2ccc(O)cc2)c1 showed an inhibition [1] of 45%.

O=C(O)Cn1cc(C(=O)c2ccccc2)c2ccccc21 gave an inhibition [1] of 38%.

Work on O=C(O)Cn1ccc(C(=O)c2cccc3ccccc23)c1 yielded an inhibition [11] of 59% and an inhibition [1] of 58%.

With O=C(O)Cn1ccc(C(=O)c2ccc(-n3cccc3)cc2)c1 the Carbonyl group [16] was “not detectable”, the Inhibition [2] was 100% and the Relative florescence [5] was 4.7. The Carbonyl group [17] was “not detectable”, the Relative florescence [15] was 17.4 and the Inhibition [8] was 37% and 100%. For the same compound, the Relative florescence [9] was 9.8, the Inhibition [10] was 65% and 100% and the inhibition [11] was 39%. The Carbonyl group [18] was “not detectable” and the inhibition [1] was 80%.

O=C(O)Cn1cc(C(=O)c2ccccc2)cc1C(=O)c1ccccc1 gave an inhibition [7] of 27%, an inhibition [11] of 62% and an inhibition [1] of 82%.

O=C(O)Cn1ccc(C(=O)c2ccc3ccccc3c2)c1 showed an inhibition [7] of 49%, an inhibition [11] of 72% and an inhibition [1] of 79%.

O=C(O)Cn1ccc(Cc2ccccc2)c1 showed an inhibition [1] of 9%.

Cc1ccc(C(=O)c2ccn(CC(=O)O)c2)cc1 gave an inhibition [1] of 46%.

O=C(O)Cn1ccc(C(=O)c2cccc(Cl)c2)c1 was tested, and the inhibition [1] was 44%.

For NC(=O)[C@@H]1C[C@]2(NC(=O)NC2=O)c2cc(F)ccc2O1, the IC50 [19] was 35 nM.

For O=C(O)Cn1ccc(C(=O)c2ccccc2)c1, the inhibition [1] was 27%.

O=C(O)Cn1ccc(C(=O)c2ccc3c(c2)CCO3)c1 showed an inhibition [1] of 42%.

Compound O=C(O)Cn1ccc(C(=O)Cc2ccccc2)c1 has an inhibition [1] of 29%.

Work on O=C(O)Cn1ccc(C(=O)c2ccc3occc3c2)c1 yielded an inhibition [1] of 40%.

COc1ccc(C(=O)c2ccn(CC(=O)O)c2)cc1 was tested, and the inhibition [11] was 26% and the inhibition [1] was 72%.

For O=C(O)Cn1ccc(C(=O)c2ccn(-c3ccccc3)c2)c1, the Inhibition [2] was 41% and 100%, the Relative florescence [5] was 16.4 and the Carbonyl group [20] was 1.55 nM/mg. For the same compound, the Relative florescence [15] was 21, the Inhibition [8] was 24% and 69% and the Relative florescence [9] was 21. For the same compound, the Carbonyl group [21] was “not detectable”, the inhibition [11] was 39% and the Carbonyl group [18] was “not detectable”. The inhibition [1] was 67%.

O=C(O)Cn1ccc(C(=O)c2ccc([N+](=O)[O-])cc2)c1 showed an inhibition [1] of 18%.

For COc1ccc(C(=O)c2cc(C(=O)c3ccc(OC)cc3)n(CC(=O)O)c2)cc1, the inhibition [22] was 41%, the Carbonyl group [16] was “not detectable” and the Inhibition [2] was 100%. It also gave a Relative florescence [5] of 3.3, an inhibition [7] of 59% and a Carbonyl group [20] of 2.52 nM/mg. It also gave a Relative florescence [15] of 17.3, an Inhibition [8] of 50% and an inhibition at 1000 µM [8] of 38%. For the same compound, the Relative florescence [9] was 11.8, the Inhibition [10] was 57% and 100% and the inhibition [11] was 94%. The IC50 [23] was 2.36 nM, the Carbonyl group [18] was “not detectable” and the inhibition [1] was 96%.

O=C(O)Cn1ccc(C(=O)c2ccc(Cl)cc2)c1 showed an inhibition [1] of 41%.

For O=C(O)Cn1ccc(C(=O)c2ccc(-c3ccccc3)cc2)c1, the inhibition [11] was 37% and the inhibition [1] was 76%.

In the case of O=C(O)Cn1ccc(C(=O)c2ccc(C(F)(F)F)cc2)c1, the inhibition [1] is reported as 47%.
